Experiment [1] addresses T1, Endothelin receptor type B (Homo sapiens, UniProt P24530).
T1 sequence (P24530 whole entry): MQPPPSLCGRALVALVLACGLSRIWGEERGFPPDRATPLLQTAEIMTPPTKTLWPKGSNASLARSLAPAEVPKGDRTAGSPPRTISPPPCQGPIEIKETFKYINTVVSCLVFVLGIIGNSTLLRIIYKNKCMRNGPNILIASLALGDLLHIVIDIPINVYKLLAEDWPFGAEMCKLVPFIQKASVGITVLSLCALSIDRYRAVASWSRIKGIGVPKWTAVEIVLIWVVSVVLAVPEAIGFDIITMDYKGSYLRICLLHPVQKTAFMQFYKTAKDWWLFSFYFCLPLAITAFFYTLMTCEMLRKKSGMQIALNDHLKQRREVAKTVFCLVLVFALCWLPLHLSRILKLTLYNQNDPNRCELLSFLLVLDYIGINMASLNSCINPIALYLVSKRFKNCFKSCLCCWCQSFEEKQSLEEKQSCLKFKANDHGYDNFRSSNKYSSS
The experiment in a line: Inhibition of [125I]ET-3 (ETB assay) binding to human cloned Endothelin B receptor in CHO cells. Format: cell-based. In short, it runs like this:
(§1)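 CHO cells stably expressing human ETA or ETB receptor; 10–50 µg membrane protein incubated 30 min at 25 °C in 50 mM Tris-HCl pH 7.4, 5 mM MnCl2, 40 µg/mL bacitracin, 0.2% BSA, with 25 pM [125I]ET-1 (ETA) or 25 pM [125I]ET-3 (ETB). Nonspecific binding with 0.1 µM ET-1; filtration, scintillation counting. Triplicate, repeated at least once; Ki by Cheng–Prusoff or nonlinear regression, ±SE.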

The target of a further experiment is T2, Endothelin-1 receptor (Homo sapiens, UniProt P25101).
T2 sequence (P25101 whole entry): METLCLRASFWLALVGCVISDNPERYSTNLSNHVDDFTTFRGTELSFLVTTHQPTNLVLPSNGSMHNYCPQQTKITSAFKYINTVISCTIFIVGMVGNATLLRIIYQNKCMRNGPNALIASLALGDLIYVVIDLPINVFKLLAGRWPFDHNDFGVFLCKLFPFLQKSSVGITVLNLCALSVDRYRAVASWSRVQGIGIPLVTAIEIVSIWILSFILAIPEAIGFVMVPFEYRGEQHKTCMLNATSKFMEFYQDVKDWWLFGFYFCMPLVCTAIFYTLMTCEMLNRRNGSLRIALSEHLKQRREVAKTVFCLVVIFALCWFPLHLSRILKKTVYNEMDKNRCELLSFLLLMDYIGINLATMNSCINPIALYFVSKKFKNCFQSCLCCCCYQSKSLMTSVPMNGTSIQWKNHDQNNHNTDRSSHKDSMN
The experiment in a line: Inhibition of [125I]-ET-1 (ETA assay) binding to human cloned Endothelin A receptor in CHO cells. The experiment is classed as cell-based. In short, it runs like this: as §1

Experiment [2] deals with T3, Endothelin receptor, ET-A/ET-B (Homo sapiens) (UniProt P24530+P25101). The experiment in a line: Selectivity for Endothelin A receptor compared to Endothelin B receptor. Format: protein assay.
Experiment [3] relates to Rattus norvegicus. The experiment in a line: Inhibition of big ET-induced blood pressure increase in drug treated rats with LU 135252 and 10 mg/Kg of compound given perorally was reported as (AUD 30 min) in mmHg(min). Format: functional. The procedure, abridged: (§2)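 Male Sprague–Dawley rats dosed 10 mg/kg p.o.; urethane anesthesia (1.6 g/kg i.p.), tracheotomy 90 min later, carotid artery cannulated for blood pressure, jugular vein for agonist. Big ET-1 20 µg/kg i.v. at 120 min post-dose; pressure recorded over 30 min as area under the data (AUD30min), compared with control; mean ± SEM.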

Experiment [4] relates to Rattus norvegicus. The experiment in a line: Percent reduction of big ET-induced blood pressure increase in drug treated rats with LU 135252 and 10 mg/Kg of compound given perorally was reported as (AUD 30 min) in mmHg(min). The experiment is classed as functional. In short, it runs like this:
as §2

Experiment [5] deals with T3, Endothelin receptor, ET-A/ET-B (Homo sapiens). The experiment in a line: Compound was tested for %inhibition of big ET-induced bronchospasm in guinea pigs with LU 135252 and balanced ETA/B receptor antagonists at 10 mg/kg oral dose was reported as (AUD 30 min) in mL(min). The following applies: Cavia porcellus.
The target is the same in experiment [6]. The experiment in a line: Compound was tested for inhibition of big ET-induced bronchospasm in drug treated guinea pigs with LU 135252 and balanced ETA/B receptor antagonists at 10 mg/kg oral dose was reported as (AUD 30 min) in mL(min). The following applies: Cavia porcellus.
Experiment [7] relates to Rattus norvegicus. The experiment in a line: Inhibition of big ET-induced blood pressure increase in drug treated rats with 10 mg/Kg of compound given perorally was reported as (AUD 30 min) in mmHg(min). Format: functional. In short, it runs like this: as §2
The target of experiment [8] is T3, Endothelin receptor, ET-A/ET-B (Homo sapiens). The following applies: Rattus norvegicus; 10 mg/kg.
Experiment [9] shares this target. The following applies: Rattus norvegicus; 30 mg/kg.
The target of experiment [10] is T4, Endothelin receptor (Rattus norvegicus) (UniProt P26684+P21451). The following applies: Blood, 10 mg/kg.
T4 sequence (P21451 whole entry, looked up): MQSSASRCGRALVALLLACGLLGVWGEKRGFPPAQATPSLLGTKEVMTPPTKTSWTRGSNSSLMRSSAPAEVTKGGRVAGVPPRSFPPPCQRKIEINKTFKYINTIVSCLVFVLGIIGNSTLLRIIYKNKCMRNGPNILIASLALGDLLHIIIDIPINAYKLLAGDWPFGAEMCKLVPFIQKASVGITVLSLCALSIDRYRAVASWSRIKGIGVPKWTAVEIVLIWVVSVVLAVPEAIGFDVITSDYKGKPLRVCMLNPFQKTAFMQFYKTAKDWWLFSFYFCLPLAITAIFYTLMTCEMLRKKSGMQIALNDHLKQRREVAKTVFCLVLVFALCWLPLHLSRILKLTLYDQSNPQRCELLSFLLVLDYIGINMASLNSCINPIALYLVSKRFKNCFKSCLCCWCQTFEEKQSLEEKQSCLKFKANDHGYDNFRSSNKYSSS
T4 sequence (P26684 whole entry, looked up): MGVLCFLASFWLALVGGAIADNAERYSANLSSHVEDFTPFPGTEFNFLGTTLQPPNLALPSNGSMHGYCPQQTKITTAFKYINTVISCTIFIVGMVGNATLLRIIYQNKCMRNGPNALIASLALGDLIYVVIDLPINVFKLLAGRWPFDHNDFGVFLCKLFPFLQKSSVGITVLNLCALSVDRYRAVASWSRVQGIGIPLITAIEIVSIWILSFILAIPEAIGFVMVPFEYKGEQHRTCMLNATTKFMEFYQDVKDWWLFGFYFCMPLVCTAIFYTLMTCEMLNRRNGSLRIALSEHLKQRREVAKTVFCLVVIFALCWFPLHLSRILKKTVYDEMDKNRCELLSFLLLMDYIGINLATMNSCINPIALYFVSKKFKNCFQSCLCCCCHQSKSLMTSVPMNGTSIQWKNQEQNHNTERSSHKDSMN
In experiment [11] the target is T4, Endothelin receptor (Rattus norvegicus). The following applies: Blood, 10 mg/kg. This is another data set of the same source.

The Ki is a dissociation constant, usually derived from enzyme kinetics or from competition with a known ligand. Low values mean higher affinity, high ones lower affinity. As to `Cc1cc(C)nc(OC(C(=O)O)C(OCCc2ccc(C(=O)O)cc2)(c2ccccc2)c2ccccc2)n1` (stereo not drawn), the Ki in [1] worked out at 0.115 µM; on Endothelin-1 receptor, 0.0015 µM. Also, in experiment [2], the Ratio is 77.

`COc1ccc(CCOC(c2ccccc2)(c2ccccc2)C(Oc2nc(C)cc(C)n2)C(=O)O)cc1` (stereo not drawn) showed a Ki in experiment [1] of 0.0242 µM. Moreover, in experiment [2], the Ratio came out at 4. Also, the BP increase in the experiment on Rattus norvegicus [3] was 976 mmHg; in the experiment on Rattus norvegicus [4], 33%.

In the case of `COc1cc(CCOC(c2ccccc2)(c2ccccc2)C(Oc2nc(C)cc(C)n2)C(=O)O)cc(OC)c1OC` (stereo not drawn), the Ki is 0.00321 µM in experiment [1] and 0.00138 µM on Endothelin-1 receptor. In addition, the Ratio in experiment [2] was 2.3. Besides, the figures for the BP increase with Rattus norvegicus [3] and in the experiment with Rattus norvegicus [4] were 1123 mmHg and 25%, respectively.

With `Cc1ccc(CCCOC(c2ccccc2)(c2ccccc2)C(Oc2nc(C)cc(C)n2)C(=O)O)cc1` (stereo not drawn), the Ki in experiment [1] was found to be 0.17 µM; at Endothelin-1 receptor, 0.023 µM.

For `Cc1cc(C)nc(OC(C(=O)O)C(OCCc2ccccc2)(c2ccccc2)c2ccccc2)n1` (stereo not drawn), the Ki came to 0.23 µM in [1] and 0.025 µM on Endothelin-1 receptor. The Ratio in experiment [2] came out at 9.2.

Turning to `Cc1ccc(CCOC(c2ccccc2)(c2ccccc2)C(Oc2nc(C)cc(C)n2)C(=O)O)cc1` (stereo not drawn), the Ki in [1] is 0.055 µM; on Endothelin-1 receptor, 0.0325 µM.

On to `CCc1ccc(C(OCCc2ccc(OC)cc2)(c2ccc(CC)cc2)C(Oc2nc(C)cc(C)n2)C(=O)O)cc1` (stereo not drawn), for which the results for the Ki (in experiment [1]; at Endothelin-1 receptor) were 0.195 µM and 0.25 µM, respectively. Moreover, the Ratio in experiment [2] was 0.8.

Consider `COc1ccc(CCOC(c2ccccc2)(c2ccccc2)C(Oc2nc(C)cc(C)n2)C(=O)O)cc1OC` (stereo not drawn), for which, in [2], the Ratio is 2. The figures for the BP increase in the experiment with Rattus norvegicus [3] and in the experiment with Rattus norvegicus [4] were 641 mmHg and 58%, respectively. Moreover, the results for the Reduction in respiratory volume in experiment [5] and in experiment [6] were 67% and 71 mL, respectively.

Regarding `COc1cc(C)nc(OC(C(=O)O)C(OCCc2ccc(OC)c(OC)c2)(c2ccc(Cl)cc2)c2ccc(Cl)cc2)n1` (stereo not drawn), the Ratio in experiment [2] came to 0.6.

`CCOc1ccc(CCOC(c2ccccc2)(c2ccccc2)C(Oc2nc(C)cc(C)n2)C(=O)O)cc1OC` (stereo not drawn): the Ki amounted to 0.0251 µM in [1] and 0.00313 µM at Endothelin-1 receptor. Further, the Ratio in experiment [2] amounted to 8. In addition, the BP increase amounted to 475 mmHg with Rattus norvegicus [3] and 68% in the experiment with Rattus norvegicus [4].

As for `COc1cc(CCOC(c2ccccc2)(c2ccccc2)C(Oc2nc(C)cc(C)n2)C(=O)O)ccc1OCC(=O)O` (stereo not drawn), the Ki stood at 0.024 µM in experiment [1] and 0.00192 µM on Endothelin-1 receptor. For the same compound, the Ratio in [2] was determined as 12. In addition, the BP increase in the experiment on Rattus norvegicus [3] was determined as 1294 mmHg; in the experiment on Rattus norvegicus [4], 14%.

The compound `COc1cc(OC)nc(O[C@H](C(=O)O)C(OC)(c2ccccc2)c2ccccc2)n1` [DARUSENTAN] displayed a BP increase in the experiment on Rattus norvegicus [7] of 636 mmHg. Besides, the Reduction in respiratory volume in experiment [8] worked out at 19 mL; in [9] it was 172 mL.

Consider `COc1ccc(CCOC(c2ccccc2)(c2ccccc2)[C@H](Oc2nc(C)cc(C)n2)C(=O)O)cc1OC` [FELOPRENTAN], for which the Ki in [1] was 0.00475 µM; on Endothelin-1 receptor, 0.00215 µM. Besides, in experiment [2], the Ratio was 2.2. The values for the BP increase with Rattus norvegicus [3] and with Rattus norvegicus [4] were 583 mmHg and 61%, respectively. Moreover, the results for the Reduction in respiratory volume in [5] and in experiment [6] were 79% and 46 mL, respectively.

For `COc1cc(/C=C/COC(c2ccccc2)(c2ccccc2)C(Oc2nc(C)cc(C)n2)C(=O)O)cc(OC)c1OC` (stereo not drawn), the Ki is 0.02 µM in experiment [1] and 0.048 µM on Endothelin-1 receptor. For the same compound, the Ratio in experiment [2] was 0.4.

As to `COc1ccc(CCOC(c2ccc(Cl)cc2)(c2ccc(Cl)cc2)C(Oc2nc3c(c(OC)n2)CCC3)C(=O)O)cc1OC` (stereo not drawn), the Ki in experiment [1] amounted to 0.215 µM; on Endothelin-1 receptor, 0.29 µM. In addition, in experiment [2], the Ratio came to 0.7.

Turning to `COc1ccc(CCOC(c2ccc(C)cc2)(c2ccc(C)cc2)C(Oc2nc(OC)c3c(n2)OCC3)C(=O)O)cc1` (stereo not drawn), the Ki in experiment [1] was 0.0712 µM; at Endothelin-1 receptor it was 0.105 µM. Also, the Ratio in [2] came out at 0.7.

For the compound `Cc1cc(C)nc(OC(C(=O)O)C(OCCc2ccc(O)cc2)(c2ccccc2)c2ccccc2)n1` (stereo not drawn), the Ki turned out to be 0.0162 µM in experiment [1] and 0.00348 µM on Endothelin-1 receptor. Also, the Ratio in experiment [2] was found to be 4.7.

Turning to `COc1ccccc1Oc1c(NS(=O)(=O)c2ccc(C(C)(C)C)cc2)nc(-c2ncccn2)nc1OCCO`, the BP increase in [10] was determined as 7%; in experiment [11], 1400 AUD30min.

In the case of `Cc1ccc(/C=C/COC(c2ccccc2)(c2ccccc2)C(Oc2nc(C)cc(C)n2)C(=O)O)cc1` (stereo not drawn), the Ki in experiment [1] amounted to 0.32 µM; at Endothelin-1 receptor, 0.032 µM.

`COc1ccc(COC(c2ccccc2)(c2ccccc2)C(Oc2nc(C)cc(C)n2)C(=O)O)cc1OC` (stereo not drawn): the Ki in [1] is 0.063 µM; on Endothelin-1 receptor, 0.002 µM. The Ratio in experiment [2] worked out at 31.

`Cc1cc(C)nc(OC(C(=O)O)C(OCCc2ccc(Cl)cc2)(c2ccccc2)c2ccccc2)n1` (stereo not drawn) showed a Ki in experiment [1] of 0.0941 µM. Further, in experiment [2], the Ratio was 4.7.

With `CCc1ccc(C(OCCc2ccc(OC)cc2)(c2ccc(CC)cc2)C(Oc2nc(C)cc(OC)n2)C(=O)O)cc1` (stereo not drawn), the Ki in experiment [1] is 0.16 µM; at Endothelin-1 receptor, 0.155 µM. Moreover, the Ratio in [2] is 1.

Take `COc1ccc(OC(c2ccccc2)(c2ccccc2)C(Oc2nc(C)cc(C)n2)C(=O)O)cc1OC` (stereo not drawn): the results for the Ki (in experiment [1]; at Endothelin-1 receptor) were 0.06 µM and 0.00048 µM, respectively. Further, in [2], the Ratio was determined as 125.

On Endothelin-1 receptor, `COc1ccc(CCOC(c2ccccc2)(c2ccccc2)C(Oc2nc(C)cc(OC)n2)C(=O)O)cc1` (stereo not drawn) showed a Ki of 0.00195 µM. In addition, the Ratio in [2] stood at 11.8.

Regarding `COc1cc(C)nc(OC(C(=O)O)C(OCCc2ccc(OC)c(OC)c2)(c2ccccc2)c2ccccc2)n1` (stereo not drawn), the figures for the Ki (in [1]; at Endothelin-1 receptor) were 0.0147 µM and 0.00237 µM, respectively. Moreover, the Ratio in experiment [2] stood at 6.2.

With `CCc1ccc(C(OCCc2ccc(OC)c(OC)c2)(c2ccc(CC)cc2)C(Oc2nc(C)cc(OC)n2)C(=O)O)cc1` (stereo not drawn), the figures for the Ki (in experiment [1]; at Endothelin-1 receptor) were 0.04 µM and 0.0393 µM, respectively. Further, the Ratio in [2] was 1.

For the origin of these results see ChEMBL document CHEMBL1132335, “Discovery and synthesis of (S)-3-[2-(3,4-dimethoxyphenyl)ethoxy]-2- (4,6-dimethylpyrimidin-2-yloxy)-3,3-diphenylpropionic acid (LU 302872), a novel orally active mixed ET(A)/ET(B) receptor antagonist” (J Med Chem, 1999).
